Common to all, as to format: functional, cell-based
One assay has as its system MCF7. The assay can be described thus: Cytotoxicity against human MCF7 cells measured after 48 hrs by MTT assay. To be noted: MCF7, 48 h. In short, it runs like this:
(§1)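 Seeded at 7x10^3 cells/well and allowed 24 h to attach. Compounds added at final 0 to 200 μM and incubated 48 h. Viability read by MTT. IC50 taken as the concentration giving 50% growth inhibition; mean ± SD, N = 4.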

The test system of another assay is SiHa. Briefly: Cytotoxicity against human SiHa cells measured after 48 hrs by MTT assay. An outline of the steps:
as §1
(In general: Tetrazolium assays rely on reduction of a dye to a coloured formazan, in cell work by metabolically active cells.)

Another assay deals with SW-620. The assay can be described thus: Cytotoxicity against human SW620 cells measured after 48 hrs by MTT assay. To be noted: SW-620, 48 h. In short, it runs like this: as §1
Assay [1] can be described thus: Cytotoxicity against human SA cells measured after 48 hrs by MTT assay. Particulars: +SA cell. In short, it runs like this:
as §1

Another assay deals with A-431. The assay can be described thus: Cytotoxicity against human A431 cells measured after 48 hrs by MTT assay. To be noted: A-431, 48 h. An outline of the steps:
as §1

The subject of the next assay is HepG2. Briefly: Cytotoxicity against human HepG2 cells measured after 48 hrs by MTT assay. To be noted: HepG2, 48 h. An outline of the steps:
as §1

Regarding `CCCCCCCCCCCCCCCCCCNC(=O)[C@@H](NC(=O)/C=C/c1ccccc1)[C@@H](C)O`, the IC50 was 39.2 µM in the assay on MCF7, 35.9 µM in the assay with SiHa, 200 µM in the assay with SW-620 and 47.1 µM in assay [1].
Turning to `C/C=C/C=C/C(=O)N[C@H](C(=O)NCCCCCCCCCCCCCCCCCC)[C@@H](C)O`, the IC50 with MCF7 is 79.6 µM; in the assay on SiHa, > 200 µM; in the assay with SW-620 it was 200 µM; with A-431 it was 187 µM; in assay [1], > 200 µM; in the assay on HepG2, 284 µM.
For the molecule `CCCCCCCCCCCCCCCCCCNC(=O)[C@@H](NC(=O)c1cc2ccccc2n1C)[C@@H](C)O`, the IC50 turned out to be 36.4 µM with MCF7, 124 µM in the assay with SW-620, 61 µM in the assay with A-431 and 36.4 µM in assay [1].
As for `C/C=C/C=C/C(=O)N[C@H](C(=O)NCCCCCCCCCCCC)[C@@H](C)O`, the concentration for half-maximal inhibition (IC50) in the assay with MCF7 came to 37.1 µM; in the assay on SW-620, 200 µM.
As to `CCCCCCCCCCCCCCCCCCNC(=O)[C@@H](NC(=O)Cc1c[nH]c2ccccc12)[C@@H](C)O`, the IC50 is 37.3 µM in the assay on MCF7; 65.8 µM with SiHa; 31.8 µM in the assay on A-431; 54.9 µM in assay [1]; 57.6 µM in the assay with HepG2.
For `CCCCCCCCCCCCCCNC(=O)[C@@H](NS(=O)(=O)c1cccs1)[C@@H](C)O`, the IC50 worked out at 18.7 µM in the assay on MCF7; 20.4 µM in the assay on SiHa; 18.4 µM in the assay on SW-620; 22 µM with A-431; 11.6 µM in assay [1]; 21.6 µM in the assay on HepG2.
In the case of `CCCCCCCCCCCCNC(=O)[C@@H](NS(=O)(=O)c1cccs1)[C@@H](C)O`, the half-inhibitory concentration (IC50) with MCF7 was found to be 19.1 µM; in the assay with SiHa, 30.9 µM; in the assay on SW-620 it was 27.9 µM; in the assay on A-431, 22 µM; in assay [1], 20.1 µM; in the assay on HepG2, 25.9 µM.
`CCCCCCCCCCCCCCCCCCNC(=O)[C@@H](NS(=O)(=O)c1cccs1)[C@@H](C)O`: the IC50 (with MCF7; in the assay with SW-620; in assay [1]) was > 200 µM each time.
For the molecule `CCCCCCCCNC(=O)[C@@H](NC(=O)c1ccccc1)[C@@H](C)O`, the half-maximal inhibitory concentration (IC50) with SW-620 stood at 200 µM; in the assay with A-431, 61.3 µM; in assay [1] it was 34.6 µM.
As to `CCCCCCCCCCCCNC(=O)[C@@H](NC(=O)c1cccs1)[C@@H](C)O`, the IC50 is 30.4 µM in the assay with MCF7; 23.9 µM in the assay with SiHa; 29.2 µM in the assay on SW-620; 16.6 µM in the assay on A-431; 23.3 µM in assay [1]; 30.1 µM with HepG2.
Turning to `CCCCCCCCCCCCCCCCCCNC(=O)[C@@H](NC(=O)c1ccccc1)[C@@H](C)O`, the IC50 was 31.8 µM in the assay on MCF7, 38.2 µM in the assay on SiHa, 200 µM in the assay with SW-620 and > 400 µM in assay [1].
On to `CCCCCCCCCCCCCCNC(=O)[C@@H](NC(=O)c1cc2ccccc2o1)[C@@H](C)O`, for which the IC50 in the assay on MCF7 turned out to be 23.4 µM; in the assay on SiHa it was 14.2 µM; in the assay on SW-620 it was 26.7 µM; in the assay with A-431, 20.1 µM; in assay [1], 9.61 µM; in the assay with HepG2, 23.4 µM.
Take `CCCCCCCCCCCCNC(=O)[C@@H](NC(=O)c1cc2ccccc2[nH]1)[C@@H](C)O`: the concentration for half-maximal inhibition (IC50) in the assay on MCF7 was determined as 12.3 µM; in the assay on SiHa, 21.2 µM; in the assay with SW-620, 18.8 µM; in the assay with A-431, 10.3 µM; in assay [1], 12.3 µM; with HepG2, 12 µM.
Regarding `CCCCCCCCCCCCCCCCCCNC(=O)[C@@H](NC(=O)c1cc2ccccc2o1)[C@@H](C)O`, the figures for the half-inhibitory concentration (IC50) in the assay on SW-620 and in the assay with A-431 were > 200 µM and 78.8 µM, respectively.
Regarding `CCCCCCCCCCCCCCCCCCNC(=O)[C@@H](NS(=O)(=O)c1ccc(C)cc1)[C@@H](C)O`, the concentration for half-maximal inhibition (IC50) worked out at 60.1 µM in the assay on MCF7; 29.8 µM in the assay on SiHa; 32.5 µM in the assay with SW-620; 34 µM in the assay with A-431; 47.9 µM in assay [1]; 75.8 µM in the assay with HepG2.
`CCCCCCCCCCCCNC(=O)[C@@H](NC(=O)/C=C/c1ccccc1)[C@@H](C)O` came in with a half-inhibitory concentration (IC50) with SW-620 of 200 µM.
Turning to `CCCCCCCCCCCCCCNC(=O)[C@@H](NC(=O)c1cccs1)[C@@H](C)O`, the IC50 is 36.1 µM in the assay on MCF7; 63 µM in the assay on SiHa; 78.4 µM in the assay with SW-620; 26.4 µM in the assay on A-431; 21.2 µM in assay [1]; 88.4 µM with HepG2.
`CCCCCCCCCCCCNC(=O)[C@@H](NC(=O)c1cc2ccccc2n1C)[C@@H](C)O`: the IC50 in the assay with MCF7 was 31.3 µM; in the assay on SW-620, > 200 µM; in assay [1] it was 31.3 µM.
As for `CCCCCCCCNC(=O)[C@@H](NC(=O)/C=C/c1ccccc1)[C@@H](C)O`, the IC50 turned out to be 35.1 µM in the assay on MCF7; 41.4 µM with SiHa; 61.4 µM in the assay on SW-620; 36 µM with A-431; 25.6 µM in assay [1]; 55.6 µM in the assay on HepG2.
`CCCCCCCCCCCCCCCCCCNC(=O)[C@@H](NS(=O)(=O)c1ccc2ccccc2c1)[C@@H](C)O`: the IC50 amounted to 27.8 µM with MCF7; 19.9 µM in the assay on SiHa; 24.6 µM in the assay on SW-620; 23.7 µM in the assay with A-431; 21.2 µM in assay [1]; 19.8 µM in the assay on HepG2.
Regarding `CCCCCCCCCCCCCCNC(=O)[C@@H](NC(=O)c1ccccc1)[C@@H](C)O`, the IC50 in the assay with MCF7 came to 24.8 µM; with SW-620, 200 µM; in assay [1], 56 µM; in the assay with HepG2, 54.2 µM.
Turning to `CCCCCCCCCCCCCCCCCCNC(=O)[C@@H](NC(=O)c1ccco1)[C@@H](C)O`, the concentration for half-maximal inhibition (IC50) in the assay with MCF7 was 21.4 µM; in the assay with SiHa it was 13.3 µM; with SW-620 it was > 200 µM; in the assay with A-431 it was 19.9 µM; in assay [1] it was 52.6 µM; in the assay with HepG2, 42.3 µM.
Consider `CCCCCCCCCCCCNC(=O)[C@@H](NC(=O)c1cc2ccccc2o1)[C@@H](C)O`, for which the 50% inhibitory concentration (IC50) in the assay on MCF7 was determined as 20.9 µM; with SiHa, 12.8 µM; in the assay with SW-620, 21.3 µM; in the assay on A-431, 20 µM; in assay [1] it was 10.5 µM; with HepG2, 22.9 µM.
Consider `C/C=C/C=C/C(=O)N[C@H](C(=O)NCCCCCCCCCCCCCC)[C@@H](C)O`, for which the values for the IC50 with MCF7 and in the assay on SW-620 were 27.8 µM and 200 µM, respectively.
As for `CCCCCCCCCCCCCCCCCCNC(=O)[C@@H](NC(=O)c1cccs1)[C@@H](C)O`, the 50% inhibitory concentration (IC50) in the assay on MCF7 is 25.7 µM; in the assay with SW-620, 200 µM; in the assay with A-431 it was 33.3 µM; in assay [1], 53.5 µM; in the assay on HepG2, 92 µM.
With `CCCCCCCCNC(=O)[C@@H](NC(=O)c1ccco1)[C@@H](C)O`, the half-inhibitory concentration (IC50) in the assay with MCF7 turned out to be 91.8 µM; with SW-620, 200 µM; with A-431, 64.5 µM; in assay [1], 64.7 µM.
As for `CCCCCCCCCCCCNC(=O)[C@@H](NC(=O)Cc1c[nH]c2ccccc12)[C@@H](C)O`, the IC50 with MCF7 was found to be 15.5 µM; in the assay with SiHa, 13.6 µM; in the assay on SW-620, 22 µM; with A-431, 23.4 µM; in assay [1], 20 µM; with HepG2 it was 22.6 µM.
Consider `CCCCCCCCCCCCCCNC(=O)[C@@H](NC(=O)c1nccc2ccccc12)[C@@H](C)O`, for which the concentration for half-maximal inhibition (IC50) with MCF7 is 22.8 µM; in the assay on SiHa, 21.6 µM; in the assay with SW-620, 30.4 µM; in the assay with A-431, 23 µM; in assay [1], 24.4 µM; with HepG2, 28.6 µM.
For the molecule `CCCCCCCCCCCCCCNC(=O)[C@@H](NC(=O)c1ccco1)[C@@H](C)O`, in the assay with SW-620, the IC50 came to 200 µM.
With `CCCCCCCCCCCCCCNC(=O)[C@@H](NC(=O)c1cc2ccccc2[nH]1)[C@@H](C)O`, the IC50 with MCF7 was found to be 15.1 µM; in the assay on SiHa, 14.2 µM; with SW-620, 15.2 µM; with A-431 it was 12.2 µM; in assay [1], 12.1 µM; in the assay with HepG2, 10.5 µM.
Regarding `CCCCCCCCNC(=O)[C@@H](NC(=O)c1nccc2ccccc12)[C@@H](C)O`, the half-maximal inhibitory concentration (IC50) amounted to 63.2 µM in the assay with MCF7; 66 µM in the assay on SiHa; 67.8 µM in the assay on SW-620; 26.9 µM with A-431; 22.9 µM in assay [1]; 88.2 µM in the assay with HepG2.
On to `CCCCCCCCCCCCCCCCCCNC(=O)[C@@H](NC(=O)c1cc2ccccc2[nH]1)[C@@H](C)O`, for which the IC50 in the assay on MCF7 amounted to 35.6 µM; in the assay on SiHa, 29.6 µM; in the assay with SW-620 it was 23.6 µM; in the assay on A-431, 81 µM; in assay [1], 35.6 µM; in the assay on HepG2, 89.4 µM.
Regarding `CCCCCCCCCCCCCCCCCCNC(=O)[C@@H](N)[C@@H](C)O`, the concentration for half-maximal inhibition (IC50) is 27.4 µM in the assay with MCF7; 39.5 µM in the assay on SiHa; 21.4 µM with SW-620; 21.3 µM with A-431; > 200 µM in assay [1]; 44.5 µM in the assay with HepG2.
In the case of `CCCCCCCCCCCCCCNC(=O)[C@@H](NC(=O)/C=C/c1ccccc1)[C@@H](C)O`, the concentration for half-maximal inhibition (IC50) came to 64.6 µM in the assay with MCF7; 35.8 µM in the assay on SiHa; 200 µM in the assay with SW-620; 64.9 µM in the assay on A-431; 80.9 µM in assay [1].
On to `CCCCCCCCCCCCNC(=O)[C@@H](NS(=O)(=O)c1ccc(C)cc1)[C@@H](C)O`, for which the IC50 was 31.1 µM in the assay with MCF7; 31.6 µM in the assay with SiHa; 25.6 µM in the assay on SW-620; 25.2 µM in the assay on A-431; 27.2 µM in assay [1]; 25.8 µM with HepG2.

Broadly, the IC50 is the concentration at which inhibition is half-maximal.

These data come from ChEMBL document CHEMBL4316609, “Chemical synthesis and functional characterization of a new class of ceramide analogues as anti-cancer agents” (Bioorg Med Chem, 2019).
